# What was measured:
# NCI-H460 = assay: Cytotoxicity against human NCI-H460 cells assessed as inhibition of cell proliferation at 25 uM incubated for 72 hrs by MTT assay relative to control; type: functional; design: scale not given: the % may be the effect or the level left
# Procedure, shortened: (§1)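 Tumor lines from NCI. PC-3, HCT-116 and NCIH-460 were grown in RPMI 1640; SKMEL-103 and AGP-01 in DMEM; all with 10% FBS at 37 °C, 5% CO2. Seeding was 0.3×10⁶ cells/mL for SKMEL-103 and AGP-01, 0.1×10⁶ for PC-3 and NCIH-460, and 0.7×10⁵ for HCT-116. Cells were exposed to compound at 25 µM for 72 h. Cells were centrifuged, 1% MTT added for 3 h, formazan dissolved in DMSO and read at 570 nm.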
# [1] = Cytotoxicity against human AGP01 cells assessed as inhibition of cell proliferation at 25 uM incubated for 72 hrs by MTT assay relative to control; type: functional; design: scale not given: the % may be the effect or the level left; procedure, shortened: as §1
# SK-MEL-103 = assay: Cytotoxicity against human SK-MEL-103 cells assessed as inhibition of cell proliferation at 25 uM incubated for 72 hrs by MTT assay relative to control; type: functional; design: scale not given: the % may be the effect or the level left; procedure, shortened: as §1
# PC-3 = assay: Cytotoxicity against human PC-3 cells assessed as inhibition of cell proliferation at 25 uM incubated for 72 hrs by MTT assay relative to control; type: functional; design: scale not given: the % may be the effect or the level left; procedure, shortened: as §1
# HCT-116 = assay: Cytotoxicity against human HCT-116 cells assessed as inhibition of cell proliferation at 25 uM incubated for 72 hrs by MTT assay relative to control; type: functional; design: scale not given: the % may be the effect or the level left; procedure, shortened: as §1
# [2] = system: Mycobacterium tuberculosis; assay: Antimycobacterial activity against Mycobacterium tuberculosis H37Ra ATCC 25177 assessed as inhibition of bacterial growth incubated for 9 days by resazurin microtiter assay; type: functional; details: H37Ra ATCC 25177, 216 h, time 9 day
# Procedure, shortened: (§2)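 REMA broth microdilution in 7H9-S medium, run in duplicate. Test compounds were serially two-fold diluted on the plate from 64 to 0.5 µg/mL. Inoculum taken from fresh Löwenstein-Jensen culture, adjusted to McFarland no. 1 and diluted 1:20. Plates were sealed and incubated at 37 °C in normal atmosphere for 9 days, then resazurin was added. Rifampicin and ethambutol served as standards. MIC reported in µg/mL.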
# [3] = Selectivity index, ratio of CC50 for mouse RAW264.7 cells to MIC for antimycobacterial activity against Mycobacterium tuberculosis H37Rv ATCC 27294; type: toxicity; details: read-out: Selectivity Index
# [4] = Cytotoxicity against mouse RAW264.7 cells assessed as reduction in cell viability incubated for 48 hrs by MTT assay; type: cell-based
# Procedure, shortened: (§3)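 RAW 264.7 macrophages and HepG2 cells were cultured in DMEM at 37 °C, 5% CO2. For the assay, 10⁵ cells/well were preincubated for 24 h, then exposed to compounds at […] for 48 h, in duplicate. MTT (5 mg/mL in PBS) was added for 2 h and absorbance read at 570 nm. Untreated wells served as the negative control. CC50 obtained by regression analysis.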
# [5] = Cytotoxicity against human HepG2 cells assessed as reduction in cell viability incubated for 48 hrs by MTT assay; type: cell-based; procedure, shortened: as §3
# [6] = system: Mycobacterium tuberculosis; assay: Antimycobacterial activity against Mycobacterium tuberculosis H37Rv ATCC 27294 assessed as inhibition of bacterial growth incubated for 9 days by resazurin microtiter assay; type: functional; details: H37Rv ATCC 27294, 216 h, time 9 day; procedure, shortened: as §2
# [7] = Selectivity index, ratio of CC50 for human HepG2 cells to MIC for antimycobacterial activity against Mycobacterium tuberculosis H37Rv ATCC 27294; type: toxicity; details: read-out: Selectivity Index
smiles,measurement,setting,value
O=[N+]([O-])c1ccc(-c2noc(NC3CCCCC3)n2)cc1,Activity,NCI-H460,10.4%
same,Activity,[1],53.2%
same,Activity,SK-MEL-103,50.7%
same,Activity,PC-3,20.3%
O=[N+]([O-])c1cccc(-c2noc(NC3CCCCC3)n2)c1,Activity,HCT-116,14.1%
same,Activity,[1],11.6%
same,Activity,SK-MEL-103,32%
same,Activity,PC-3,9.9%
CC(=O)OC[C@H]1O[C@H](OC[C@@H](CN=[N+]=[N-])OC(C)=O)C=C[C@@H]1OC(C)=O,MIC,[2],≥ 64 µg/mL
same,selectivity ratio,[3],< 1.66
same,CC50 at 48 h,[4],106 µg/mL
same,CC50 at 48 h,[5],> 200 µg/mL
same,MIC,[6],≥ 64 µg/mL
CC(=O)OC[C@H]1O[C@H](OC[C@H](Cn2cc(COc3ccc(-c4noc(C)n4)cc3)nn2)OC(C)=O)C=C[C@@H]1OC(C)=O,MIC,[2],≥ 64 µg/mL
same,selectivity ratio,[3],< 1.74
same,CC50 at 48 h,[4],112 µg/mL
same,CC50 at 48 h,[5],37.7 µg/mL
same,MIC,[6],≥ 64 µg/mL
same,selectivity ratio,[7],< 0.58
CC(=O)OC[C@H]1O[C@H](OC[C@@H](Cn2cc(CN(c3nc(-c4cccc([N+](=O)[O-])c4)no3)C3CCCCC3)nn2)OC(C)=O)C=C[C@@H]1OC(C)=O,Activity,HCT-116,27.7%
same,Activity,[1],44.7%
same,MIC,[2],≥ 64 µg/mL
same,selectivity ratio,[3],< 1.56
same,CC50 at 48 h,[4],100 µg/mL
same,CC50 at 48 h,[5],> 200 µg/mL
same,MIC,[6],≥ 64 µg/mL
same,Activity,SK-MEL-103,42.2%
same,Activity,PC-3,38.4%
C#Cc1ccc(-c2noc(NC3CCCCC3)n2)cc1,Activity,HCT-116,60.7%
same,Activity,NCI-H460,34%
same,Activity,[1],44.4%
same,MIC,[2],32 µg/mL
same,selectivity ratio,[3],0.62
same,CC50 at 48 h,[4],19.8 µg/mL
same,CC50 at 48 h,[5],54.2 µg/mL
same,MIC,[6],32 µg/mL
same,Activity,SK-MEL-103,40.1%
same,Activity,PC-3,46%
same,selectivity ratio,[7],1.69
CC(=O)OC[C@H]1O[C@H](OC[C@@H](Cn2cc(CN(c3nc(-c4ccc([N+](=O)[O-])cc4)no3)C3CCCCC3)nn2)OC(C)=O)C=C[C@@H]1OC(C)=O,Activity,HCT-116,39.1%
same,Activity,NCI-H460,36.3%
same,Activity,[1],47.6%
same,MIC,[2],≥ 64 µg/mL
same,selectivity ratio,[3],1.25
same,CC50 at 48 h,[5],> 200 µg/mL
same,MIC,[6],≥ 64 µg/mL
same,Activity,SK-MEL-103,30.6%
same,Activity,PC-3,28.8%
C#CCN(c1nc(-c2ccc(Br)cc2)no1)C1CCCCC1,MIC,[2],32 µg/mL
same,selectivity ratio,[3],0.48
same,CC50 at 48 h,[4],15.7 µg/mL
same,CC50 at 48 h,[5],102 µg/mL
same,MIC,[6],32 µg/mL
same,selectivity ratio,[7],3.18
CC(=O)OC[C@H]1O[C@H](OC[C@H](Cn2cc(-c3ccc(-c4noc(NC5CCCCC5)n4)cc3)nn2)OC(C)=O)C=C[C@@H]1OC(C)=O,MIC,[2],≥ 64 µg/mL
same,selectivity ratio,[3],< 0.25
same,CC50 at 48 h,[4],16.3 µg/mL
same,CC50 at 48 h,[5],79.8 µg/mL
same,MIC,[6],≥ 64 µg/mL
same,selectivity ratio,[7],< 1.24
CC(=O)OC[C@H]1O[C@H](OC[C@@H](Cn2cc(CN(c3nc(-c4ccc(Cl)cc4)no3)C3CCCCC3)nn2)OC(C)=O)C=C[C@@H]1OC(C)=O,MIC,[2],64 µg/mL
same,selectivity ratio,[3],0.55
same,CC50 at 48 h,[4],35.5 µg/mL
same,CC50 at 48 h,[5],46.9 µg/mL
same,MIC,[6],64 µg/mL
same,selectivity ratio,[7],0.73
CC(=O)OC[C@H]1O[C@H](OC[C@H](Cn2cc(COc3ccc(-c4noc(NC5CCCCC5)n4)cc3)nn2)OC(C)=O)C=C[C@@H]1OC(C)=O,MIC,[2],16 µg/mL
same,selectivity ratio,[3],2.08
same,CC50 at 48 h,[4],33.3 µg/mL
same,CC50 at 48 h,[5],99.5 µg/mL
same,MIC,[6],16 µg/mL
same,selectivity ratio,[7],6.21
C#CCOc1ccc(-c2noc(N(CC#C)C3CCCCC3)n2)cc1,MIC,[2],≥ 64 µg/mL
same,selectivity ratio,[3],1.57
same,CC50 at 48 h,[4],101 µg/mL
same,CC50 at 48 h,[5],> 200 µg/mL
same,MIC,[6],64 µg/mL
same,selectivity ratio,[7],> 3.12
CCCCCCCCCCc1cn(C[C@@H](CO[C@@H]2C=C[C@H](OC(C)=O)[C@@H](COC(C)=O)O2)OC(C)=O)nn1,MIC,[2],64 µg/mL
same,selectivity ratio,[3],0.47
same,CC50 at 48 h,[4],30.4 µg/mL
same,CC50 at 48 h,[5],59 µg/mL
same,MIC,[6],64 µg/mL
same,selectivity ratio,[7],0.92
C#CCN(c1nc(-c2ccccc2)no1)C1CCCCC1,Activity,NCI-H460,22.6%
same,Activity,[1],47%
same,MIC,[2],≥ 64 µg/mL
same,selectivity ratio,[3],< 0.5
same,CC50 at 48 h,[4],32.1 µg/mL
same,CC50 at 48 h,[5],109 µg/mL
same,MIC,[6],≥ 64 µg/mL
same,Activity,SK-MEL-103,28.6%
same,Activity,PC-3,23.7%
same,selectivity ratio,[7],< 1.69
C#CCN(c1nc(-c2ccc([N+](=O)[O-])cc2)no1)C1CCCCC1,Activity,HCT-116,37.2%
same,Activity,[1],52.5%
same,MIC,[2],≥ 64 µg/mL
same,selectivity ratio,[3],< 0.41
same,CC50 at 48 h,[4],26.7 µg/mL
same,CC50 at 48 h,[5],43.7 µg/mL
same,MIC,[6],≥ 64 µg/mL
same,Activity,SK-MEL-103,18.5%
same,Activity,PC-3,53.7%
same,selectivity ratio,[7],< 0.68
C#CCN(c1nc(-c2ccc(C#C)cc2)no1)C1CCCCC1,selectivity ratio,[3],< 0.2
same,CC50 at 48 h,[4],13.1 µg/mL
same,CC50 at 48 h,[5],27.9 µg/mL
same,MIC,[6],≥ 64 µg/mL
same,selectivity ratio,[7],< 0.43
CC(=O)OC[C@H]1O[C@H](OC[C@@H](Cn2cc(CN(c3nc(-c4ccc(-c5cn(C[C@H](CO[C@@H]6C=C[C@H](OC(C)=O)[C@@H](COC(C)=O)O6)OC(C)=O)nn5)cc4)no3)C3CCCCC3)nn2)OC(C)=O)C=C[C@@H]1OC(C)=O,MIC,[2],≥ 64 µg/mL
same,selectivity ratio,[3],< 1.82
same,CC50 at 48 h,[4],117 µg/mL
same,CC50 at 48 h,[5],11.8 µg/mL
same,MIC,[6],≥ 64 µg/mL
same,selectivity ratio,[7],< 0.18
C#CCN(c1nc(-c2ccc(C(F)(F)F)cc2)no1)C1CCCCC1,MIC,[2],64 µg/mL
same,selectivity ratio,[3],1.2
same,CC50 at 48 h,[4],38.3 µg/mL
same,CC50 at 48 h,[5],61.9 µg/mL
same,MIC,[6],32 µg/mL
same,selectivity ratio,[7],1.93
CC(=O)OC[C@H]1O[C@H](OC[C@@H](Cn2cc(CN(c3nc(-c4ccc(Br)cc4)no3)C3CCCCC3)nn2)OC(C)=O)C=C[C@@H]1OC(C)=O,MIC,[2],4 µg/mL
same,selectivity ratio,[3],4.89
same,CC50 at 48 h,[4],39.1 µg/mL
same,CC50 at 48 h,[5],47.6 µg/mL
same,MIC,[6],8 µg/mL
same,selectivity ratio,[7],5.95
C#CCN(c1nc(-c2ccc(C)cc2)no1)C1CCCCC1,MIC,[2],64 µg/mL
same,selectivity ratio,[3],< 0.27
same,CC50 at 48 h,[4],17.6 µg/mL
same,CC50 at 48 h,[5],91.9 µg/mL
same,MIC,[6],≥ 64 µg/mL
same,selectivity ratio,[7],< 1.43
C#CCN(c1nc(-c2ccc(Cl)cc2)no1)C1CCCCC1,MIC,[2],32 µg/mL
same,selectivity ratio,[3],0.95
same,CC50 at 48 h,[4],15.1 µg/mL
same,CC50 at 48 h,[5],41.3 µg/mL
same,MIC,[6],16 µg/mL
same,selectivity ratio,[7],2.58
CC(=O)OC[C@H]1O[C@H](OC[C@@H](Cn2cc(COc3ccc(-c4noc(N(Cc5cn(C[C@H](CO[C@@H]6C=C[C@H](OC(C)=O)[C@@H](COC(C)=O)O6)OC(C)=O)nn5)C5CCCCC5)n4)cc3)nn2)OC(C)=O)C=C[C@@H]1OC(C)=O,MIC,[2],≥ 64 µg/mL
same,CC50 at 48 h,[4],> 200 µg/mL
same,CC50 at 48 h,[5],47 µg/mL
same,MIC,[6],≥ 64 µg/mL
same,selectivity ratio,[7],< 0.73
CC(=O)OC[C@H]1O[C@H](OC[C@@H](Cn2cc(CN(c3nc(-c4cccc(Br)c4)no3)C3CCCCC3)nn2)OC(C)=O)C=C[C@@H]1OC(C)=O,Activity,NCI-H460,27.1%
same,Activity,[1],59.9%
same,Activity,SK-MEL-103,52.3%
same,Activity,PC-3,45.5%
CC[C@@H](CO)NCCN[C@@H](CC)CO [ETHAMBUTOL],MIC,[2],1 µg/mL
same,CC50 at 48 h,[4],≥ 400 µg/mL
same,CC50 at 48 h,[5],> 400 µg/mL
same,MIC,[6],1 µg/mL
CO[C@H]1/C=C/O[C@@]2(C)Oc3c(C)c(O)c4c(O)c(c(/C=N/N5CCN(C)CC5)c(O)c4c3C2=O)NC(=O)/C(C)=C\C=C\[C@H](C)[C@H](O)[C@@H](C)[C@@H](O)[C@@H](C)[C@H](OC(C)=O)[C@@H]1C [RIFAMPIN],MIC,[2],0.062 µg/mL
same,selectivity ratio,[3],643
same,CC50 at 48 h,[4],80.4 µg/mL
same,CC50 at 48 h,[5],176 µg/mL
same,MIC,[6],0.125 µg/mL
same,selectivity ratio,[7],1410

# Source: ChEMBL document CHEMBL4842319, “Synthesis of alkynylated 1,2,4-oxadiazole/1,2,3-1H-triazole glycoconjugates: Discovering new compounds for use in chemotherapy against lung carcinoma and Mycobacterium tuberculosis” (Eur J Med Chem, 2021)
